Laboratory results as given in paper PMC11092366 (RSC Advances, 2024).

Legend:
[1] = biological target: L. donovani DNA topoisomerase I; settings: L. donovani DNA topoisomerase I poison; cited from earlier work
[2] = test system: L. infantum MHOM/TN/80/IPT1 promastigotes; experiment: L. infantum viability assay; type: cell-based, Leishmania infantum
Summary of the method: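 Late log/stationary promastigotes, kept in EMTM at 26–28 °C, then RPMI-PY. Plated at 2.5 × 10^6 parasites per mL with 20 μM test compound, 72 h, 26 °C, in duplicate, miltefosine as positive control. Viability by CellTiter 96 aqueous assay gives % inhibition. SI is THP-1 CC50 divided by promastigote IC50. IC50 comes from 20–0.31 μM dilutions, fitted by nonlinear regression with unconstrained Hill slope.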

[3] = Cytotoxicity on PMA-differentiated THP-1 cells; type: cell-based; settings: human, PMA-differentiated macrophage-like THP-1 cells
Summary of the method: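 Human THP-1 cells grown in RPMI-1640 with 10% heat-inactivated FBS, 2 mM L-glutamine, penicillin and streptomycin at 37 °C, 5% CO2. Seeded at 5 × 10^6 cells per mL and differentiated 48 h with 20 ng mL−1 PMA. After adhesion, exposed to 1:2 dilutions (100 to 3.12 μM), in duplicate, with untreated and miltefosine controls. CellTiter 96 aqueous read-out; CC50 by nonlinear regression, mean and 95% CI.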

SMILES	IC50 [1]	SI (selectivity index = CC50/IC50) ([2]; CC50 THP-1 / IC50 L. infantum promastigotes)	IC50 ([2]; Leishmania infantum, 72 h, read-out: L. infantum IC50 (μM) (95% CI), L. infantum MHOM/TN/80/IPT1 promastigotes, 72 h, mean and 95% CI, duplicate experiments)	CC50 [3]
c1ccc2c(Cc3c[nH]c4ccccc34)c[nH]c2c1 [DIM, 3,3′-Diindolylmethane]	1.2 µM			
CCCCCCCCCCCCCCCCOP(=O)([O-])OCC[N+](C)(C)C [MILT, Miltefosine]		9.9	3.7 µM	36.6 µM
